≈ marks a conversion by molar mass, not a printed value.
Experiments:
[1] = Selectivity index, ratio of Ki for human CatL to Ki for Trypanosoma brucei rhodesiense rhodesain
Outline: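 Ki(hCatL)/Ki(RD). Fluorimetric assays at 25 °C: RD in 50 mM sodium acetate pH 5.5; hCatL in 50 mM Tris pH 6.5; both buffers with 5 mM EDTA, 200 mM NaCl, 0.005% Brij35. Ki derived from IC50 by Cheng-Prusoff. Each value is the mean of two measurements, each done in duplicate.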

[2] = Selectivity index, ratio of IC50 for rat L6 cells to IC50 for bloodstream form of Trypanosoma brucei rhodesiense STIB 900; assay type: toxicity; details: read-out: Ratio IC50
Outline: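 Ratio of L-6 rat skeletal myoblast IC50 to T. b. rhodesiense STIB 900 bloodstream trypomastigote IC50, both from Alamar Blue growth-inhibition assays. Each IC50 is the mean of at least 2 measurements.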

[3] = test system: Trypanosoma brucei rhodesiense; assay: Antitrypanosomal activity against bloodstream form of Trypanosoma brucei rhodesiense STIB 900 assessed as parasite growth inhibition after 72 hrs by Alamar blue assay; assay type: functional; details: STIB 900, 72 h
Outline: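 Standard 72 h growth-inhibition assay with STIB 900 bloodstream trypomastigotes and Alamar Blue read-out. Value is the mean of at least 2 measurements.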

L6 = assay: Cytotoxicity against rat L6 cells after 72 hrs by Alamar blue assay; assay type: cell-based; details: L6, 72 h
Outline: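 Rat skeletal myoblast L6 cells in an Alamar Blue growth-inhibition assay. Value is the mean of at least 2 measurements.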

Procathepsin L = Procathepsin L (Homo sapiens, UniProt P07711); assay: Inhibition of human CatL using Cbz-Phe-Arg-AMC as substrate measured over 30 mins by fluorimetric method
Outline: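 Human cathepsin L in a fluorimetric assay in 50 mM Tris pH 6.5, 5 mM EDTA, 200 mM NaCl, 0.005% Brij35 at 25 °C. Ki was calculated from IC50 by Cheng-Prusoff. Value is the average of two measurements, each in duplicate.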

[4] = Solubility of the compound at pH 6.5 by LYSA; assay type: physicochemical; details: buffer
Outline: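 Lyophilization solubility assay at pH 6.5.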

Rhodesain = Rhodesain (Trypanosoma brucei rhodesiense, UniProt Q95PM0); assay: Inhibition of Trypanosoma brucei rhodesiense rhodesain using Cbz-Phe-Arg-AMC as substrate by fluorimetric method
Outline: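 Fluorescence-based assay run at 25 °C in 50 mM sodium acetate pH 5.5 with 5 mM EDTA, 200 mM NaCl and 0.005% Brij35. IC50 values were converted to Ki with the Cheng-Prusoff equation. Values are the average of two measurements, each done in duplicate.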

Chain of Procathepsin L (P07711 whole entry): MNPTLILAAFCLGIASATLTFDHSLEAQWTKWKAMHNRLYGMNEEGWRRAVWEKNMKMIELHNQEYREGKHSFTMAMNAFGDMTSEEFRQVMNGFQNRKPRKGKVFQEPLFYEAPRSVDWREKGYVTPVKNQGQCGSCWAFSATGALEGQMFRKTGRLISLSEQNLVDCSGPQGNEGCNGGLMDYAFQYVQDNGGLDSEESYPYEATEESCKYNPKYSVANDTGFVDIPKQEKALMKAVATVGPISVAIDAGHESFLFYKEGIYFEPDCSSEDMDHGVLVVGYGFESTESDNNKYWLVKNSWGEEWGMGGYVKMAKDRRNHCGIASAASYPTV
Chain of Rhodesain (Q95PM0 whole entry): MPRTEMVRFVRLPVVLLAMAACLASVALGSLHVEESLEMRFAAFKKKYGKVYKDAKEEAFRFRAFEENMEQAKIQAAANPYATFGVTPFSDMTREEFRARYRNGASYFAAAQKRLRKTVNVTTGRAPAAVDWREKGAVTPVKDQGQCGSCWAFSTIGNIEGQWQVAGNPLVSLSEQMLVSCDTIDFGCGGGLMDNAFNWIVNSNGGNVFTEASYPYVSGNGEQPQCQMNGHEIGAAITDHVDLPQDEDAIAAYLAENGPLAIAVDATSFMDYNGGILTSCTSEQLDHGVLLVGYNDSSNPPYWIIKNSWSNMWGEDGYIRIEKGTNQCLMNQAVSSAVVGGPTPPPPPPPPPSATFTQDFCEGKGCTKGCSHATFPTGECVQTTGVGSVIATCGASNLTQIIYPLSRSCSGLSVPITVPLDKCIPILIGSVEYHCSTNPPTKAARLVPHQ

Row | SMILES | Ratio Ki [1] | selectivity ratio [2] | IC50 [3] | IC50 (L6) | Ki (Procathepsin L) | solubility [4] | Ki (Rhodesain)
1 | N#CC1(NC(=O)[C@H](Cc2ccc(OC(F)(F)F)c(Cl)c2)NC(=O)c2cnn(-c3ccc(Br)cc3)n2)CC1 | 43 | 271 | 28 nM | 7600 nM | 1080 nM | < 0.3 µg/mL | 25 nM
2 | N#Cc1ccccc1C[C@H](NC(=O)c1cnn(-c2ccc(F)cc2)n1)C(=O)NC1(C#N)CC1 | 18 to 507 | – | – | – | – | – | 7.4 to 597 nM
3 | N#CC1(NC(=O)[C@H](Cc2ccc(Cl)c(Cl)c2)NC(=O)c2cnn(C3CCOCC3)n2)CC1 | 23 | – | 23 nM | > 100000 nM | 93 nM | – | 4 nM
4 | N#CC1(NC(=O)[C@H](Cc2ccc(OCC3CCC3)c(Cl)c2)NC(=O)c2cnn(-c3ccc(F)cc3)n2)CC1 | 20 | 281 | 27 nM | 7600 nM | 314 nM | < 0.3 µg/mL | 16 nM
5 | COCCOc1ccc(C[C@H](NC(=O)c2cnn(-c3ccc(F)cc3)n2)C(=O)NC2(C#N)CC2)cc1Cl | 18 to 507 | – | 27 to 190 nM | – | 181 to 314 nM | – | 9 to 16 nM
6 | N=C(N)c1ccc(OCCCCCOc2ccc(C(=N)N)cc2)cc1 [PENTAMIDINE] | – | – | 9 nM | – | – | – | –
7 | N#CC1(NC(=O)[C@H](Cc2ccc(OC(F)(F)F)c(Cl)c2)NC(=O)c2cnn(C3CCCCC3)n2)CC1 | 6.8 | 5170 | 6 nM | 31000 nM | 82 nM | 0.3 µg/mL (≈ 0.572 µM) | 12 nM
8 | N#CC1(NC(=O)[C@H](Cc2ccc(Cl)c(Cl)c2)NC(=O)c2cnn(C3CCC3)n2)CC1 | 0.1 | 14600 | 4 nM | 58200 nM | 7 nM | – | 71 nM
9 | N#CC1(NC(=O)[C@H](Cc2ccc(OC(F)(F)F)c(Cl)c2)NC(=O)c2cnn(-c3ccc(Cl)cc3)n2)CC1 | 47 | 377 | 22 nM | 8300 nM | 467 nM | < 0.3 µg/mL | 10 nM
10 | N#CC1(NC(=O)[C@H](Cc2cccc(Cl)c2)NC(=O)c2cnn(-c3ccc(F)cc3)n2)CC1 | 18 to 507 | – | – | – | – | – | 7.4 to 597 nM
11 | N#CC1(NC(=O)[C@H](Cc2ccccc2C(F)(F)F)NC(=O)c2cnn(-c3ccc(F)cc3)n2)CC1 | 18 to 507 | – | – | – | – | – | 7.4 to 597 nM
12 | CC1CS(=O)(=O)CCN1/N=C/c1ccc([N+](=O)[O-])o1 (stereo not drawn) [NIFURTIMOX] | – | – | 1440 nM | – | – | – | –
13 | CSc1ccc(-n2ncc(C(=O)N[C@@H](Cc3ccc(OC(F)(F)F)c(Cl)c3)C(=O)NC3(C#N)CC3)n2)cc1 | 59 | – | 67 nM | > 10000 nM | 1120 nM | < 0.3 µg/mL | 19 nM
14 | N#CC1(NC(=O)[C@H](Cc2ccc(OCc3ccccc3)cc2)NC(=O)c2cnn(-c3ccc(F)cc3)n2)CC1 | 87 | – | 19 nM | > 10000 nM | 1470 nM | < 0.3 µg/mL | 17 nM
15 | CSc1ccc(OCc2ncc([N+](=O)[O-])n2C)cc1 [FEXINIDAZOLE] | – | – | 1710 to 2930 nM | – | – | – | –
16 | N#CC1(NC(=O)[C@H](Cc2ccccc2)NC(=O)c2cnn(-c3ccc(F)cc3)n2)CC1 | 18 to 507 | – | – | – | – | – | 7.4 to 597 nM
17 | Cc1ccc(C(=O)Nc2ccc(S(=O)(=O)O)c3cc(S(=O)(=O)O)cc(S(=O)(=O)O)c23)cc1NC(=O)c1cccc(NC(=O)Nc2cccc(C(=O)Nc3cc(C(=O)Nc4ccc(S(=O)(=O)O)c5cc(S(=O)(=O)O)cc(S(=O)(=O)O)c45)ccc3C)c2)c1 [SURAMIN] | – | – | 46 nM | – | – | – | –
18 | N#CC1(NC(=O)[C@H](Cc2ccc(OCC3CC3)c(Cl)c2)NC(=O)c2cnn(-c3ccc(F)cc3)n2)CC1 | 18 to 507 | – | 27 to 190 nM | – | 181 to 314 nM | – | 9 to 16 nM
19 | N#CC1(NC(=O)[C@H](Cc2ccccc2Cl)NC(=O)c2cnn(-c3ccc(F)cc3)n2)CC1 | 18 to 507 | – | – | – | – | – | 7.4 to 597 nM

From ChEMBL document CHEMBL4043300, “2 H-1,2,3-Triazole-Based Dipeptidyl Nitriles: Potent, Selective, and Trypanocidal Rhodesain Inhibitors by Structure-Based Design” (J Med Chem, 2018)
